Reference: ChEMBL document CHEMBL3877288, “Identification and biochemical characterization of DC07090 as a novel potent small molecule inhibitor against human enterovirus 71 3C protease by structure-based virtual screening” (Eur J Med Chem, 2016)
Blank lines part the entries; values can stand above or below the compound they belong to. Calls of active or inactive are those of the source. The calls are words filed in the database; no cut-off is given here.

Columns and labels:
[1] = Inhibition of recombinant N-terminal 6His-tagged EV71 3C protease expressed in Escherichia coli Rosetta using substrate Dabcyl-RTATVQGPSLDFE-Edans preincubated for 30 mins followed by substrate addition; design: species or system Enterovirus A71
Summary of the method: (§1)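 Preincubated with compound in DMSO for 30 min at 30 °C. Ex 340/Em 500 nm; initial velocity over the first 600 s. Inhibition relative to DMSO control; mean of three experiments. IC50 from serial dilutions.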

[2] = test system: Enterovirus A71; test: Inhibition of recombinant N-terminal 6His-tagged EV71 3C protease expressed in Escherichia coli Rosetta using substrate Dabcyl-RTATVQGPSLDFE-Edans at 50 uM after 30 mins by fluorescence assay; summary of the method: as §1
[3] = test system: Enterovirus A71; test: Antiviral activity against EV71 infected in human RD cells assessed as protection against virus infection after 72 hrs by MTS assay; type: functional, cell-based; conditions: Enterovirus A
[4] = test system: Enterovirus A71; test: Antiviral activity against EV71 infected in human RD cells assessed as reduction in viral plaque formation after 1 hr by crystal violet staining method; type: functional, cell-based; conditions: Enterovirus A
[5] = test system: Coxsackievirus; test: Antiviral activity against Coxsackievirus A16 assessed as reduction in viral replication after 72 hrs by CellTiter-glo luminescent cell viability assay; type: functional; conditions: A16, 72 h
Summary of the method: (§2)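 RD cells seeded at 1 × 10^4/mL in DMEM with 10% FBS and antibiotics, grown 24 h at 37 °C, 5% CO2. Virus (EV71 50 TCID50; CVA16 100 TCID50) mixed with serial compound dilutions, added to cells and held 72 h at 37 °C. Protection read by CellTiter-Glo luminescence. EC50 is the concentration cutting virus-induced cell death by 50% versus virus control. Triplicate, run at least twice.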

[6] = Cytotoxicity against African green monkey Vero cells after 48 hrs by MTT assay; type: toxicity, cell-based; conditions: chlorocebus sabaeus
[7] = test system: Enterovirus A71; test: Antiviral activity against EV71 infected in African green monkey Vero cells after 48 hrs by plaque assay; type: functional, cell-based; conditions: Enterovirus A
[8] = test system: Enterovirus A71; test: Antiviral activity against EV71 assessed as reduction in viral replication after 72 hrs by CellTiter-glo luminescent cell viability assay; type: functional; conditions: Enterovirus A; summary of the method: as §2
[9] = test system: Enterovirus A71; test: Antiviral activity against EV71 infected in human RD cells assessed as protection against virus-induced cytopathic effect after 48 hrs by MTS assay; type: functional, cell-based; conditions: Enterovirus A
[10] = test system: Enterovirus A71; test: Inhibition of EV71 3C protease F25A mutant using substrate Dabcyl-RTATVQGPSLDFE-Edans at 0.1 to 10 uM preincubated for 30 mins followed by substrate addition by fluorescence assay
[11] = Binding affinity to recombinant N-terminal 6His-tagged EV71 3C protease expressed in Escherichia coli Rosetta by surface plasmon resonance assay; design: species or system Enterovirus A71
Summary of the method: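 Compound concentrations in HBS-EP were injected at 30 µL/min for 60 s, with 120 s dissociation, on a Biacore 3000. Kd fitted with a 1:1 Langmuir model.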

[12] = Binding affinity to EV71 3C protease A144S mutant after 1 hr by intrinsic fluorescence quenching assay; design: species or system Enterovirus A71
[13] = test system: Enterovirus A71; test: Ratio of IC50 for recombinant N-terminal 6His-tagged EV71 3C protease to IC50 for EV71 3C protease F25W mutant
[14] = Binding affinity to EV71 3C protease F25A mutant after 1 hr by intrinsic fluorescence quenching assay; design: species or system Enterovirus A71
[15] = Inhibition of EV71 3C protease A144S mutant using substrate Dabcyl-RTATVQGPSLDFE-Edans preincubated for 30 mins followed by substrate addition by fluorescence assay; design: species or system Enterovirus A71
[16] = Binding affinity to EV71 3C protease F25W mutant after 1 hr by intrinsic fluorescence quenching assay; design: species or system Enterovirus A71
[17] = Inhibition of EV71 3C protease F25W mutant using substrate Dabcyl-RTATVQGPSLDFE-Edans at 0.1 to 10 uM preincubated for 30 mins followed by substrate addition by fluorescence assay; design: species or system Enterovirus A71
[18] = Competitive inhibition of recombinant N-terminal 6His-tagged EV71 3C protease expressed in Escherichia coli Rosetta using substrate Dabcyl-RTATVQGPSLDFE-Edans by Dixon plot; design: species or system Enterovirus A71
Summary of the method: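 Same fluorogenic 3Cpro activity assay (8 µM enzyme, 30 min preincubation at 30 °C, Ex 340/Em 500 nm, initial rates) run at inhibitor 0–20 µM and substrate 40–150 µM. Mechanism assigned from Lineweaver–Burk plots; Ki obtained from Dixon plots.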

[19] = test system: Enterovirus A71; test: Ratio of IC50 for recombinant N-terminal 6His-tagged EV71 3C protease to IC50 for EV71 3C protease A144S mutant
[20] = Cytotoxicity against human RD cells after 48 hrs by CellTiter-glo luminescent cell viability assay; type: toxicity, cell-based
Summary of the method: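 RD cells plated at 1 × 10^3 per well in DMEM with 10% FBS and antibiotics, cultured overnight at 37 °C, 5% CO2. Compound added at 0–200 µM (final) for 48 h at 37 °C. CellTiter-Glo luminescence read. Inhibition = 1 − RLU(treated)/RLU(cell control) × 100%. CC50 obtained by regression analysis.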

[21] = test system: Enterovirus A71; test: (§3) Binding affinity to recombinant N-terminal 6His-tagged EV71 3C protease expressed in Escherichia coli Rosetta after 1 hr by intrinsic fluorescence quenching assay
Summary of the method: (§4)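 Compound dilutions were mixed with 2 µM 3Cpro (wild type or mutants) for 1 h on ice, then held 5 min in the dark in a 1 cm quartz cell. Trp emission spectra recorded from 300 to 400 nm at 25 °C, with maximum at 340 nm. Kd derived from dose-dependent quenching.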

[22] = as §3; design: species or system Enterovirus A71; summary of the method: as §4

Compound: Cc1cccc(CNc2ccc(-c3nc4ncccc4o3)cc2)n1
IC50 [1]: 40.1 µM
inhibition [2]: 68.1%

Compound: O=c1cc(-c2ccccc2)oc2cc(O)cc(O)c12 [CHRYSIN]
EC50 [3]: 15.9 µM

Compound: CCOC(=O)/C=C/[C@H](C[C@@H]1CCNC1=O)NC(=O)[C@@H](CC(=O)[C@@H](NC(=O)c1cc(C)on1)C(C)C)Cc1ccc(F)cc1 [RUPINTRIVIR]
EC50 [5]: 0.00565 µM
IC50 [1]: 2.62 µM
inhibition [2]: 104%

Compound: C#C[C@@]1(O)[C@H](O)[C@@H](CO)O[C@H]1n1ccc2c(N)ncnc21
CC50 at 48 h [6]: 120 µM
EC50 [7]: 0.67 µM
EC50 [8]: 0.17 µM

Compound: Cc1ccc2oc(-c3ccc(NCc4ccccn4)c(F)c3)nc2n1
inhibition [2]: 6.72%

Compound: Cc1ccc2oc(-c3ccc(NCc4ccccn4)cc3)nc2n1
inhibition [2]: 19.2%

Compound: Cc1cccc(CNc2ccc(-c3nc4nc(C)ccc4o3)cc2)n1
inhibition [2]: < 5%

Compound: c1ccc(CNc2ccc(Cc3nc4ncccc4o3)cc2)nc1
IC50 [1]: 48 µM
inhibition [2]: 73.7%

Compound: COc1cc(-c2cc(=O)c3c(O)cc(OP(=O)(OC(C)C)OC(C)C)cc3o2)cc(OC)c1O
EC50 [3]: 9.06 µM

Compound: Cc1cccc(CNc2ccc(Cc3nc4ncccc4o3)cc2)n1
IC50 [1]: 31.6 µM
inhibition [2]: 60%

Compound: Cc1cccc(CNc2ccc(Cc3nc4nc(C)ccc4o3)cc2)n1
inhibition [2]: 7.42%

Compound: O=c1cc(-c2ccc(O)c(O)c2)oc2cc(O[C@@H]3O[C@H](CO)[C@@H](O)[C@H](O)[C@H]3O)cc(O)c12 [GALUTEOLIN]
EC50 [9]: 430 µM

Compound: c1ccc(CNc2ccc(-c3nc4ncccc4o3)cc2)nc1
inhibition [10]: Active
Kd [11]: 16.5 µM
Kd [12]: 6.37 µM
Ratio IC50 [13]: 9.5
Kd [14]: 25 µM
EC50 [5]: 27.8 µM
IC50 [15]: 9.73 µM
Kd [16]: 12.1 µM
IC50 [17]: 2.28 µM
EC50 [8]: 22.1 µM
Ki [18]: 23.3 µM
Ratio IC50 [19]: 2.2
CC50 at 48 h [20]: > 200 µM
Activity [21]: Dose-dependent effect
Kd [22]: 13.4 µM
IC50 [1]: 21.7 µM
inhibition [2]: 80.2%

Compound: Fc1cc(-c2nc3ncccc3o2)ccc1NCc1ccccn1
inhibition [2]: < 5%

Compound: Cc1ccc2oc(Cc3ccc(NCc4ccccn4)cc3)nc2n1
inhibition [2]: 11.9%

Next, values leading:

inhibition [2]: < 5%
Compound: Cc1cccc(CNc2ccc(-c3nc4nc(C)ccc4o3)cc2F)n1

EC50 [4]: 110 µM
Compound: C[C@@H]1O[C@@H](OC[C@H]2O[C@@H](Oc3c(-c4ccc(O)c(O)c4)oc4cc(O)cc(O)c4c3=O)[C@H](O)[C@@H](O)[C@@H]2O)[C@H](O)[C@H](O)[C@H]1O [RUTIN]

inhibition [2]: 18.6%
Compound: Cc1cccc(CNc2ccc(-c3nc4nc(C)ccc4o3)cc2Cl)n1

inhibition [2]: 6.65%
Compound: Clc1cc(-c2nc3ncccc3o2)ccc1NCc1ccccn1

inhibition [2]: 34.7%
Compound: Cc1cccc(CNc2ccc(-c3nc4ncccc4o3)cc2Cl)n1

inhibition [2]: 6.96%
Compound: Cc1ccc2oc(-c3ccc(NCc4ccccn4)c(Cl)c3)nc2n1

inhibition [2]: 19.2%
Compound: Cc1cccc(CNc2ccc(-c3nc4ncccc4o3)cc2F)n1

EC50 [4]: 84.5 µM
Compound: O=c1c(O)c(-c2ccc(O)c(O)c2)oc2cc(O)ccc12 [FISETIN]
